Reference: ChEMBL document CHEMBL1121998, “Synthesis and hypoglycemic activity of phenylalkyloxiranecarboxylic acid derivatives” (J Med Chem, 1982)
Active and inactive are the calls of the source. No cut-off for these calls is given here.

Experiments:
Rattus norvegicus [1] = assay: Ability to decrease blood glucose levels in fasted rats at the dose of 0.6 mmol/kg was determined; format: functional
Outline: (§1)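 Male Sprague–Dawley SIV-50 or Mus Rattus rats (160–200 g), 6–12 per group, fasted overnight. Oral tube dosing as neutral aqueous solution or 1:1 Cremophor EL/water emulsion, 10 mL/kg. Retro-orbital blood taken before and at 2, 4 and 6 h; glucose measured enzymatically (HK/G6PDH). Change expressed relative to controls; two-sided Student's t test.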

[2] = Tested for its effect on hepatic epoxide hydrolase; No significant inhibition up to 1e-3 mol/L
Rattus norvegicus [3] = species: Rattus norvegicus; assay: Effective dose at which 50% of the rats show at least a 25% decrease of blood glucose levels compared to controls; format: functional
Outline: (§2)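 Overnight-fasted male rats (Sprague–Dawley SIV-50 or Mus Rattus, 160–200 g), 6–12 per group, dosed orally at 10 mL/kg as neutral aqueous solution or 1:1 Cremophor EL/water emulsion. Retro-orbital blood glucose by HK/G6PDH before and 2, 4, 6 h post-dose. ED50 (25%) = dose at which 50% of rats show ≥25% fall versus controls. Derived by linear or log-linear regression over at least four doses.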

[4] = Compound was tested for its lethality in mice when administered perorally; format: ADME, organism-based; conditions: mouse, in vivo, po
Outline: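 Groups of five female NMR mice (22-26 g), water ad libitum, food reduced to 50 g/kg body weight 18 h before dosing; single oral administration.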

Rattus norvegicus [5] = species: Rattus norvegicus; assay: Effective dose at which 50% of the rats show at least a 25% decrease of blood glucose levels compared to controls; Not feasible; format: functional, organism-based; outline: as §2
Rattus norvegicus [6] = assay: Ability to decrease blood glucose levels in fasted rats at the dose of 0.6 mmol/kg was determined; No effect; format: functional, organism-based; outline: as §1
Rattus norvegicus [7] = species: Rattus norvegicus; assay: Effective dose at which 50% of the rats show at least a 25% decrease of blood glucose levels compared to controls; Reverse effect at higher dose

| SMILES | Decrease (Rattus norvegicus [1]) | Effect [2] | ED50 (Rattus norvegicus [3]) | Decrease (Rattus norvegicus [6]) | also measured |
| --- | --- | --- | --- | --- | --- |
| CCOC(=O)C1(CCCc2ccc(Cl)c(Cl)c2)CO1 (stereo not given) | <29% | No significant inhibition up to 1e-3 mol/L | 330 µmol/kg |  | LD50 [4]: 2870 µmol/kg |
| CCOC(=O)C1(CCCc2cccc(C(F)(F)F)c2)CO1 (stereo not given) | <47% | No significant inhibition up to 1e-3 mol/L | 170 µmol/kg |  | LD50 [4]: 860 µmol/kg |
| O=C([O-])C1(CCCc2ccc(Cl)cc2)CO1.[Na+] (stereo not given) | <68% |  | 180 µmol/kg |  |  |
| CCOC(=O)C1(CCCc2ccc(F)cc2)CO1 (stereo not given) | <37% |  |  |  | LD50 [4]: 3960 µmol/kg |
| O=C([O-])C1(CCCCCc2ccccc2)CO1.[Na+] (stereo not given) | <29% | No significant inhibition up to 1e-3 mol/L |  |  | LD50 [4]: 1060 µmol/kg; ED50 (Rattus norvegicus [5]): inactive |
| CCOC(=O)C1(CCCCCCCc2ccc(Cl)cc2)CO1 (stereo not given) | <49% |  | 270 µmol/kg |  | LD50 [4]: 950 µmol/kg |
| CCOC(=O)C1(CCCCCc2ccc(Cl)cc2)CO1 (stereo not given) | 80% | No significant inhibition up to 1e-3 mol/L | 20 µmol/kg |  | LD50 [4]: 930 µmol/kg |
| CCOC(=O)C1(CCCc2ccccc2)OC1(C)C (stereo not given) |  |  |  | inactive |  |
| CCOC(=O)C1(CCCCCc2ccccc2)CO1 (stereo not given) | <18% | No significant inhibition up to 1e-3 mol/L |  |  | ED50 (Rattus norvegicus [7]): 80 µmol/kg; LD50 [4]: 880 µmol/kg |
| CCOC(=O)C1(CCCc2ccccc2)CO1 (stereo not given) | <19% | No significant inhibition up to 1e-3 mol/L | 1170 µmol/kg |  |  |
| CCOC(=O)C1(CCCc2cccc(Cl)c2)CO1 (stereo not given) | <26% |  | 680 µmol/kg |  |  |
| CCOC(=O)C1(CCCCCCCCc2ccccc2)CO1 (stereo not given) |  |  |  | inactive |  |
| CCOC(=O)C1(CCc2ccccc2)CO1 (stereo not given) |  | No significant inhibition up to 1e-3 mol/L |  | inactive |  |
| CCOC(=O)C1(CCCc2ccc(C(C)(C)C)cc2)CO1 (stereo not given) |  |  |  | inactive |  |
| CCOC(=O)C1(Cc2ccccc2)CO1 (stereo not given) |  | No significant inhibition up to 1e-3 mol/L |  | inactive |  |
| CCOC(=O)C1(CCCc2ccc(Cl)cc2)CO1 (stereo not given) | <30% | No significant inhibition up to 1e-3 mol/L | 200 µmol/kg |  | LD50 [4]: 2720 µmol/kg |
| CCOC(=O)C1(CCCc2ccccc2Cl)CO1 (stereo not given) | <11% |  |  |  |  |

| SMILES | Decrease (Rattus norvegicus [1]) | Effect [2] | ED50 (Rattus norvegicus [3]) | Decrease (Rattus norvegicus [6]) | also measured |
| --- | --- | --- | --- | --- | --- |
| CCOC(=O)C1OC1CCc1ccccc1 (stereo not given) |  |  |  | inactive |  |
| CCOC(=O)C1(CCCc2ccc(Cl)cc2)OC1(C)C (stereo not given) | 10% |  |  |  |  |
| CCOC(=O)C1(CCCc2ccc(Cl)cc2)OC12CCCCC2 (stereo not given) |  |  |  | inactive |  |
| COC(=O)C1OC1CCCc1ccccc1 (stereo not given) |  |  |  | inactive |  |
| CCOC(=O)C1(CCCCc2ccccc2)CO1 (stereo not given) | <44% | No significant inhibition up to 1e-3 mol/L | 600 µmol/kg |  |  |
| CCOC(=O)C1(CCCc2ccc(C)cc2)CO1 (stereo not given) | <27% | No significant inhibition up to 1e-3 mol/L |  |  |  |
| CCOC(=O)C1(CCCc2ccc(OC)cc2)CO1 (stereo not given) |  |  |  | inactive |  |
| NC(=O)C1(CCCc2ccccc2)CO1 (stereo not given) |  |  |  | inactive |  |
| CCNC(=O)C1(CCCc2ccccc2)CO1 (stereo not given) |  |  |  | inactive |  |
| CCN(CC)C(=O)C1(CCCc2ccccc2)CO1 (stereo not given) |  |  |  | inactive |  |
| CCOC(=O)C1(CCCCCCCc2ccccc2)CO1 (stereo not given) | 18% |  |  |  | ED50 (Rattus norvegicus [5]): inactive |
| CCOC(=O)C1(CCCCCCc2ccccc2)CO1 (stereo not given) | 24% |  |  |  | ED50 (Rattus norvegicus [5]): inactive |
| CCOC(=O)C1(CCCc2cc(Cl)ccc2OC)CO1 (stereo not given) |  |  |  | inactive |  |
| O=C([O-])C1(CCCc2cccc(C(F)(F)F)c2)CO1.[Na+] (stereo not given) | <77% | No significant inhibition up to 1e-3 mol/L | 80 µmol/kg |  |  |
| CCOC(=O)C1(CCCc2ccccc2)OC12CCCCC2 (stereo not given) |  |  |  | inactive |  |
| O=C([O-])C1(CCCCCc2ccc(Cl)cc2)CO1.[Na+] (stereo not given) | 80% | No significant inhibition up to 1e-3 mol/L | 30 µmol/kg |  | LD50 [4]: 1640 µmol/kg |
